Experimental data reported in ChEMBL document CHEMBL5625181, “Exploring the 1,3-benzoxazine chemotype for cannabinoid receptor 2 as a promising anti-cancer therapeutic” (Eur J Med Chem, 2023).
Active and inactive are the calls of the source. The calls are words filed in the database; no cut-off is given here.

Columns and labels:
Cannabinoid receptor 1 = Cannabinoid receptor 1 (Homo sapiens, UniProt P21554); assay: Agonist activity at human recombinant Cannabinoid receptor 1 by GTPgammaS binding assay; format: functional
Chain of Cannabinoid receptor 1 (P21554 whole entry): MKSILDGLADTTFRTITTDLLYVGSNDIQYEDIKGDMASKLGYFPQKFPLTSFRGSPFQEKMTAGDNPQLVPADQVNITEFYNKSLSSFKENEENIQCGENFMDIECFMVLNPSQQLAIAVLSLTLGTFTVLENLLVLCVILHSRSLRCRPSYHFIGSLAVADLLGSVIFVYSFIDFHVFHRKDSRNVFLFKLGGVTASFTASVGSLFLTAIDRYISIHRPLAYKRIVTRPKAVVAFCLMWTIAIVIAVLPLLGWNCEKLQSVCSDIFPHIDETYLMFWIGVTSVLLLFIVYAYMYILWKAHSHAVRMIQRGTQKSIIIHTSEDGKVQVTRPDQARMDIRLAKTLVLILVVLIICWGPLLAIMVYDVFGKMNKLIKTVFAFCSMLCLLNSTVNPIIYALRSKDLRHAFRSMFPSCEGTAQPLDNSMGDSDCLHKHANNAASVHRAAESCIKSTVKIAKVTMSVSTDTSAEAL
Method in brief: (§1)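 [35S]GTPγS filtration assay. Membranes (5 µg CB2 or 10 µg/well CB1), permeabilized with equal mass of saponin, preincubated 20 min at room temperature with compound (0-100 μM) in 20 mM HEPES, 100 mM NaCl, 10 mM MgCl2, 10 µM GDP, pH 7.4. Then 0.3 nM [35S]GTPγS for 30 min at 37 °C. Quintuplicate, ≥3 experiments. pEC50 from non-linear fit.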

Cannabinoid receptor 2 [1] = target: T1, Cannabinoid receptor 2 (Homo sapiens, UniProt P34972); assay: Displacement of [3H]CP55,940 from human CB2 receptor expressed in CHO cells membrane assessed as residual activity at 0.1 uM by scintillation counting analysis relative to control; format: cell membranes
T1 sequence (P34972 whole entry): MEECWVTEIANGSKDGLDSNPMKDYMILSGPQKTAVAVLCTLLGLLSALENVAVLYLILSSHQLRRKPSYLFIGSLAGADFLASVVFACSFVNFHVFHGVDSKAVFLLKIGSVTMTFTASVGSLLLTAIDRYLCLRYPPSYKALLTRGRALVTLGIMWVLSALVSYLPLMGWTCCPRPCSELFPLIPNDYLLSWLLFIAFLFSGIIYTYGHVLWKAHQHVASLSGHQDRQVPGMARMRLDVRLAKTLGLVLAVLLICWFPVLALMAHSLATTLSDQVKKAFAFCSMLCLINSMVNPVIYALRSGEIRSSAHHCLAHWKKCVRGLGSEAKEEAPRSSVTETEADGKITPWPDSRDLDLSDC
Method in brief: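 Membranes (2.5 µg) from CHO cells stably expressing human CB2, in 50 mM Tris-HCl, 5 mM MgCl2, 1 mM CaCl2, 2 mg/mL BSA, pH 7.4. Incubated 30 min at 37 °C with 0.8 nM [3H]CP55,940 and 0.1 µM compound (final). Nonspecific binding with 1 µM unlabelled CP55,940. Filtered on PEI-soaked GF/B filters, scintillation counted. Quintuplicate, ≥3 experiments.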

Cannabinoid receptor 2 [2] = target: T1, Cannabinoid receptor 2; assay: Agonist activity at human recombinant Cannabinoid receptor 2 by GTPgammaS binding assay; format: functional; method in brief: as §1
MCF-10A = assay: Cytotoxicity activity against human MCF-10A cells assessed as change in cell proliferation by MTT assay; format: toxicity, cell-based
Method in brief: (§2)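 Cells seeded at 1.5 x 10^4/well and incubated overnight; sub-confluent cells treated at 37 °C for 24, 48 or 72 h. MTT added (final 1 mg/mL), 3 h at 37°C in the dark, formazan dissolved in DMSO, read at 590 nm. Expressed as % of vehicle; mean ± SEM of three experiments, each at least in quintuplicate.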

BT-549 [3] = assay: Antiproliferative activity against human BT-549 cells transfected with CNR2 siRNA assessed as inhibition of cell proliferation at 10 uM incubated after 24 hrs by MTT assay; format: functional, cell-based
Method in brief: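 BT549 cells transfected with 50 nM CNR2 siRNA or scramble control by lipofection. After 24 h, treated with vehicle or 10 µM compound for a further 24 h. Viability by MTT (1 mg/mL, 3 h, 37°C, 590 nm).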

Cannabinoid receptor 2 [4] = target: T1, Cannabinoid receptor 2; assay: Agonist activity at human Cannabinoid receptor 2 in BT-549 cells assessed as change in ERK1/2 phosphorylation level at 10 uM and observed after 10 min by westernblot analysis; format: functional, cell-based
Method in brief: (§3)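 BT549 cells, untransfected or transfected with scramble oligo or CNR2 siRNA, incubated at 37°C with or without 10 μM compound for the indicated periods. Phospho-ERK1/2 measured by Western blot on whole lysates (20-40 µg/lane, SDS-PAGE, PVDF, enhanced chemiluminescence). Values compared with relative vehicle-treated cells.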

BT-549 [5] = assay: Inhibition of colony formation in human BT-549 cells assessed as decrease in number of colonies at 10 uM incubated for 14 days by inverted phase contrast microscope relative to control; format: functional; design: scale not given: the % may be the effect or the level left; conditions: time 14 day
Method in brief: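 BT549 seeded at 1 x 10^3 cells/well and grown at 37 °C for at least 14 days with vehicle or compound. Colonies fixed and stained with 6% glutaraldehyde/0.5% crystal violet for 30 min, then counted by inverted phase-contrast microscopy (10x). Expressed as % of vehicle. Three independent experiments, each at least in triplicate.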

BT-549 [6] = assay: Antiinflammatory activity in human BT-549 cells assessed as decrease in IL-6 level at 10 uM incubated for 48 hrs by ELISA method relative to control; format: functional; design: scale not given: the % may be the effect or the level left
Method in brief: (§4)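 BT549 cells seeded at 1.5 x 10^4/well and treated after 24 h with vehicle or compound at 37 °C for 48 h. TNF-α and IL-6 in supernatant measured by ELISA at 450 nm against a recombinant cytokine standard curve (0-1000 pg/mL). Expressed as % of vehicle. Three independent experiments, each in triplicate.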

BT-549 [7] = assay: Antiinflammatory activity in human BT-549 cells transfected with CNR2 siRNA assessed as decrease in TNF-alpha level at 10 uM incubated for 48 hrs by ELISA method; format: functional, cell-based
Method in brief: (§5)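 BT549 cells seeded at 1.5 x 10^4 cells/well, transfected with 50 nM CNR2 siRNA or scramble oligo, then treated with vehicle or 10 μM compound at 37 °C for 48 h. TNF-α and IL-6 in supernatant measured by ELISA at 450 nm. Expressed as % of vehicle; mean ± SEM of three experiments in triplicate.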

BT-549 [8] = assay: Antiinflammatory activity in human BT-549 cells assessed as decrease in TNF-alpha level at 10 uM incubated for 48 hrs by ELISA method relative to control; format: functional; design: scale not given: the % may be the effect or the level left; method in brief: as §4
BT-549 [9] = assay: Antiproliferative activity against human BT-549 cells assessed as inhibition in cell proliferation incubated after 72 hrs by MTT assay; format: functional, cell-based; conditions: dose 0.1-10 µM; method in brief: as §2
BT-549 [10] = assay: Antiinflammatory activity in human BT-549 cells transfected with CNR2 siRNA assessed as decrease in IL-6 level at 10 uM incubated for 48 hrs by ELISA method; format: functional, cell-based; method in brief: as §5
BT-549 [11] = assay: Antiproliferative activity against human BT-549 cells assessed as inhibition in cell proliferation at 1 to 10 uM incubated after 24 hrs by MTT assay; format: functional, cell-based; conditions: dose 1-10 µM; method in brief: as §2
MDA-MB-231 = assay: Antiproliferative activity against human triple negative MDA-MB-231 cells assessed as change in cell proliferation by MTT assay; format: functional, cell-based; method in brief: as §2
Cannabinoid receptor 2 [12] = target: T1, Cannabinoid receptor 2; assay: Agonist activity at human Cannabinoid receptor 2 in BT-549 cells assessed as downregulation in ERK1/2 phosphorylation level at 10 uM by westernblot analysis; format: functional, cell-based; conditions: filed as agonist, time 5-60 min, TDE = time-dependent effect; method in brief: as §3
Cannabinoid receptor 2 [13] = target: T1, Cannabinoid receptor 2; assay: Agonist activity at human Cannabinoid receptor 2 in BT-549 cells transfected with CNR2 siRNA assessed as downregulation in ERK1/2 phosphorylation level at 10 uM and observed after 5 mins by Western blot analysis relative to control; format: functional, cell-based; method in brief: as §3
HCC1954 = assay: Antiproliferative activity against human HER2-positive HCC1954 cells assessed as change in cell proliferation by MTT assay; format: functional, cell-based; method in brief: as §2
Cannabinoid receptor 2 [14] = target: T1, Cannabinoid receptor 2; assay: Agonist activity at human Cannabinoid receptor 2 in BT-549 cells assessed as downregulation in ERK1/2 phosphorylation level at 10 uM and observed within 5 min by Western blot analysis relative to control; format: functional, cell-based; method in brief: as §3

Row | EC50 (Cannabinoid receptor 1; read-out: pEC50 (converted)) | Activity (Cannabinoid receptor 2 [1]) | EC50 (Cannabinoid receptor 2 [2]; read-out: pEC50 (converted)) | Structure (SMILES) | also measured
1 | 7240 nM | < 80% | 2950 nM | CN1C(=O)c2ccc(OS(=O)(=O)c3cccc4ccccc34)cc2OC1(C)C | –
2 | > 10000 nM | < 80% | 204 nM | O=C1c2ccc(OS(=O)(=O)c3cccc([N+](=O)[O-])c3)cc2OC2(CCOCC2)N1Cc1ccccc1 | –
3 | > 10000 nM | < 80% | 2140 nM | O=C1NC2(CCCCC2)Oc2cc(OS(=O)(=O)c3ccccc3[N+](=O)[O-])ccc21 | –
4 | > 10000 nM | < 80% | 776 nM | COc1cccc(S(=O)(=O)Oc2ccc3c(c2)OC2(CCCCC2)N(CCCCC#N)C3=O)c1 | –
5 | – | < 80% | – | O=C1c2ccc(OS(=O)(=O)c3ccc4c(c3)OCCO4)cc2OC2(CCOCC2)N1Cc1ccccc1 | –
6 | > 10000 nM | < 80% | 1000 nM | Cn1cnc(S(=O)(=O)Oc2ccc3c(c2)OC2(CCCCC2)N(Cc2ccccc2)C3=O)c1 | –
7 | > 10000 nM | < 80% | 355 nM | N#Cc1cccc(S(=O)(=O)Oc2ccc3c(c2)OC2(CCCCC2)N(Cc2ccccc2)C3=O)c1 | –
8 | – | < 80% | – | CN1C(=O)c2ccc(OS(=O)(=O)c3ccc(Oc4ccccc4)cc3)cc2OC1(C)C | –
9 | – | < 80% | – | O=C1c2ccc(OS(=O)(=O)c3ccc([N+](=O)[O-])cc3)cc2OC2(CCOCC2)N1Cc1ccccc1 | –
10 | > 10000 nM | < 80% | 417 nM | COc1cccc(S(=O)(=O)Oc2ccc3c(c2)OC2(CCCCC2)N(Cc2ccccc2)C3=O)c1 | –
11 | > 10000 nM | < 80% | 288 nM | N#Cc1ccc(S(=O)(=O)Oc2ccc3c(c2)OC2(CCCCC2)N(Cc2ccccc2)C3=O)cc1 | –
12 | > 10000 nM | < 80% | 372 nM | Cn1ccc(S(=O)(=O)Oc2ccc3c(c2)OC2(CCCCC2)N(Cc2ccc(C#N)cc2)C3=O)n1 | –

Row | Structure (SMILES) | EC50 (Cannabinoid receptor 1; read-out: pEC50 (converted)) | Activity (Cannabinoid receptor 2 [1]) | EC50 (Cannabinoid receptor 2 [2]; read-out: pEC50 (converted)) | also measured
13 | O=C1c2ccc(OS(=O)(=O)c3cccs3)cc2OC2(CCCCC2)N1Cc1ccccc1 | > 10000 nM | < 80% | – | EC50 (Cannabinoid receptor 1; read-out: EC50): > 10000 nM; Activity (MCF-10A): Non-Toxic; Activity (BT-549 [3]): inactive; Activity (Cannabinoid receptor 2 [4]): inactive; Activity (BT-549 [5]): 75.4%; Activity (BT-549 [6]): <=70%; Activity (BT-549 [7]): inactive; Activity (BT-549 [8]): <=50%; inhibition (BT-549 [9]): Dose-Dependent Effect; Activity (BT-549 [10]): inactive; inhibition (BT-549 [11]): Active; Activity (MDA-MB-231): Active; Activity (Cannabinoid receptor 2 [12]): Tde; Activity (Cannabinoid receptor 2 [13]): inactive; Activity (HCC1954): Active; Activity (Cannabinoid receptor 2 [14]): 30%; EC50 (Cannabinoid receptor 2 [2]; read-out: EC50): 110 nM
